In BindingDB's records for doi:10.1016/j.bmc.2009.06.008 (University of Leipzig, 2009):

biological target: Sonic hedgehog protein (Mus musculus, UniProt Q62226); assay: Inhibition of SHH in mouse Shh-Light2 cells after 48 hrs by Gli1 reporter gene assay in presence of SAG
Summary of the method: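 Shh-Light II cells co-treated with the Hh activator SAG and inhibitor for 48 h. Cells washed with PBS and lysed, then firefly and constitutive Renilla luminescence read by dual-luciferase assay. IC50 from firefly/Renilla RLU/s plotted against concentration, Hill-slope non-linear regression. Highest concentration 5000 nM. 2–4 independent experiments, each in technical triplicate.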

Compound | IC50 [nM]
N#Cc1ccc(C(=O)Nc2ccc(Cl)c(-c3nc4ccccc4[nH]3)c2)cc1 [N-(3-(1H-Benzo[d]imidazol-2-yl)-4-chlorophenyl)-4-cyanobenzamide] | 185
O=C(Nc1ccc(Cl)c(-c2nc3ccccc3[nH]2)c1)c1ccccc1 [N-(3-(1H-Benzo[d]imidazol-2-yl)-4-chlorophenyl)-benzamide] | 163
COc1ccccc1C(=O)Nc1ccc(Cl)c(-c2nc3ccccc3[nH]2)c1 [N-(3-(1H-Benzo[d]imidazol-2-yl)-4-chlorophenyl)-2-methoxybenzamide] | 876
CN(C)c1ccc(C(=O)Nc2ccc(Cl)c(-c3nc4ccccc4[nH]3)c2)cc1 [N-(3-(1H-Benzo[d]imidazol-2-yl)-4-chlorophenyl)-4-(dimethylamino)benzamide] | 190
O=C(Nc1ccc(Cl)c(-c2nc3ccccc3[nH]2)c1)c1ccc(Cl)cc1 [N-(3-(1H-Benzo[d]imidazol-2-yl)-4-chlorophenyl)-4-chlorobenzamide] | 224
CC1=C2C[C@H]3[C@@H](CC=C4C[C@@H](O)CC[C@@]43C)[C@@H]2CC[C@]12O[C@@H]1C[C@H](C)CN[C@H]1[C@H]2C | 1310
O=C(Nc1ccc(Cl)c(-c2nc3ccccc3[nH]2)c1)c1ccc(F)cc1 [N-(3-(1H-Benzo[d]imidazol-2-yl)-4-chlorophenyl)-4-fluorobenzamide] | 251
CCOc1cc(C(=O)Nc2cccc(-c3nc4ccccc4[nH]3)c2)cc(OCC)c1OCC [N-(3-(1H-Benzo[d]imidazol-2-yl)phenyl)-3,4,5-triethoxybenzamide] | 1320

Stronger by IC50, values ahead:

IC50 [nM] | Compound
79.8 | COc1cc(C(=O)Nc2ccc(Cl)c(-c3nc4ccccc4[nH]3)c2)cc(OC)c1OC [N-(3-(1H-Benzo[d]imidazol-2-yl)-4-chlorophenyl)-3,4,5-trimethoxybenzamide]
119 | O=C(Nc1ccc(Cl)c(-c2nc3ccccc3[nH]2)c1)c1cccc(C(F)(F)F)c1 [N-(3-(1H-Benzo[d]imidazol-2-yl)-4-chlorophenyl)-3-(trifluoromethyl)benzamide]
117 | COc1ccc(C(=O)Nc2ccc(Cl)c(-c3nc4ccccc4[nH]3)c2)cc1 [N-(3-(1H-Benzo[d]imidazol-2-yl)-4-chlorophenyl)-4-methoxybenzamide]
97.9 | CCOc1cc(C(=O)Nc2ccc(Cl)c(-c3nc4ccccc4[nH]3)c2)cc(OCC)c1OCC [N-(3-(1H-Benzo[d]imidazol-2-yl)-4-chlorophenyl)-3,4,5-triethoxybenzamide]
